Each block holds one compound with its values, some of them ahead of it. Active and inactive are the calls of the source. No cut-off for these calls is given here.
Tests used:
[1] = Metabolic stability in human microsomes assessed as compound remaining measured at 60 mins; format: ADME, Microsome; settings: read-out: Stability
[2] = AUC (0 to t) in CD1 mouse at 4 mg/kg, iv; format: ADME, organism-based; set-up: dose 4 mg/kg, route intravenous; settings: plasma
[3] = Cmax in CD1 mouse at 20 mg/kg, po; format: ADME, organism-based; set-up: dose 20 mg/kg, route oral; settings: in vivo
[4] = Metabolic stability in human S9 fraction assessed as compound remaining measured at 60 mins; format: ADME; settings: read-out: Stability
[5] = Metabolic stability in mouse S9 fraction assessed as compound remaining measured at 60 mins; format: ADME; settings: s9, 1 h
[6] = Clearance in CD1 mouse at 4 mg/kg, iv; format: ADME, organism-based; set-up: dose 4 mg/kg, route intravenous; settings: in vivo
[7] = AUC (0 to t) in CD1 mouse at 20 mg/kg, po; format: ADME, organism-based; set-up: dose 20 mg/kg, route oral; settings: plasma
[8] = Tmax in CD1 mouse at 20 mg/kg, po; format: ADME, organism-based; set-up: dose 20 mg/kg, route oral; settings: in vivo
[9] = Metabolic stability in mouse microsomes assessed as compound remaining measured at 60 mins; format: ADME, Microsome; settings: read-out: Stability
[10] = Half life in CD1 mouse at 4 mg/kg, iv; format: ADME, organism-based; set-up: dose 4 mg/kg, route intravenous; settings: in vivo
[11] = Bioavailability in CD1 mouse at 4 mg/kg, iv; format: ADME, organism-based; settings: in vivo
[12] = Volume of distribution at steady state in CD1 mouse at 4 mg/kg, iv; format: ADME, organism-based; set-up: dose 4 mg/kg, route intravenous; settings: in vivo, read-out: Vdss
[13] = tested on: Mus musculus; assay: Anti-anemia activity in ICR mouse assessed as increase in hemoglobin level at 50 mg/kg, qd administered for 12 days measured on day 16; format: functional, organism-based; set-up: dose 50 mg/kg
Outline: (§1)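 Normal male ICR mice, 6 weeks old, dosed once daily for 4 days (QDx4) or 12 days (QDx12) alongside a vehicle group. Mice were split into groups by blood sampling day (D5, D8, D13, D16). Hematocrit, RBC count and Hb were measured in blood. Statistics: P<0.05 and P<0.01 vs vehicle at each sampling time.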

[14] = tested on: Mus musculus; assay: Anti-anemia activity in ICR mouse assessed as increase in red blood cell count at 50 mg/kg, qd administered for 12 days measured on day 16; format: functional, organism-based; set-up: dose 50 mg/kg; outline: as §1
[15] = tested on: Mus musculus; assay: Anti-anemia activity in ICR mouse assessed as increase in hemoglobin level at 50 mg/kg, qd administered for 12 days measured on day 13; format: functional, organism-based; set-up: dose 50 mg/kg; outline: as §1
[16] = tested on: Mus musculus; assay: Anti-anemia activity in ICR mouse assessed as increase in hematocrit level at 50 mg/kg, qd administered for 12 days measured on day 16; format: functional, organism-based; set-up: dose 50 mg/kg; outline: as §1
[17] = tested on: Mus musculus; assay: Anti-anemia activity in ICR mouse assessed as increase in hematocrit level at 50 mg/kg, qd administered for 12 days measured on day 13; format: functional, organism-based; set-up: dose 50 mg/kg; outline: as §1
[18] = tested on: Mus musculus; assay: Anti-anemia activity in ICR mouse assessed as increase in hemoglobin level at 50 mg/kg, qd administered for 4 days measured on day 8; format: functional, organism-based; set-up: dose 50 mg/kg; outline: as §1
[19] = tested on: Mus musculus; assay: Anti-anemia activity in ICR mouse assessed as increase in hemoglobin level at 50 mg/kg, qd administered for 4 days measured on day 5; format: functional, organism-based; set-up: dose 50 mg/kg; outline: as §1
[20] = tested on: Mus musculus; assay: Anti-anemia activity in ICR mouse assessed as increase in hematocrit level at 50 mg/kg, qd administered for 4 days measured on day 8; format: functional, organism-based; set-up: dose 50 mg/kg; outline: as §1
[21] = tested on: Mus musculus; assay: Anti-anemia activity in ICR mouse assessed as increase in hematocrit level at 50 mg/kg, qd administered for 4 days measured on day 5; format: functional, organism-based; set-up: dose 50 mg/kg; outline: as §1
[22] = tested on: Mus musculus; assay: Anti-anemia activity in ICR mouse assessed as increase in red blood cell count at 50 mg/kg, qd administered for 4 days measured on day 8; format: functional, organism-based; set-up: dose 50 mg/kg; outline: as §1
[23] = tested on: Mus musculus; assay: Anti-anemia activity in ICR mouse assessed as increase in red blood cell count at 50 mg/kg, qd administered for 4 days measured on day 5; format: functional, organism-based; set-up: dose 50 mg/kg; outline: as §1
[24] = tested on: Mus musculus; assay: Anti-anemia activity in ICR mouse assessed as increase in red blood cell count at 50 mg/kg, qd administered for 12 days measured on day 13; format: functional, organism-based; set-up: dose 50 mg/kg; outline: as §1

remaining at 1 h [1]: 119% | AUC(0-t) [2]: 17000 ng·h/mL | Cmax [3]: 15100 ng/mL | remaining at 1 h [4]: 101% | Stability [5]: 125.7% | clearance [6]: 3.92 mL/min/kg | AUC(0-t) [7]: 53700 ng·h/mL | Tmax [8]: 0.5 h | remaining at 1 h [9]: 68.6% | half-life [10]: 2.79 h | bioavailability [11]: 63.2% | Vd [12]: 0.503 L/kg
Structure (SMILES): O=C(O)CNC(=O)c1nc(Cl)c2c(sc3ccccc32)c1O

Structure (SMILES): O=C(O)CNC(=O)c1nc(Cl)c2ccccc2c1O
inhibition [13]: Active | inhibition [14]: Active | inhibition [15]: Active | inhibition [16]: Active | inhibition [17]: Active | inhibition [18]: Active | inhibition [19]: Active | inhibition [20]: Active | inhibition [21]: Active | inhibition [22]: Active | inhibition [23]: Active | inhibition [24]: Active

Source: ChEMBL document CHEMBL2434969, “[(4-Hydroxyl-benzo[4,5]thieno[3,2-c]pyridine-3-carbonyl)-amino]-acetic acid derivatives; HIF prolyl 4-hydroxylase inhibitors as oral erythropoietin secretagogues” (Bioorg Med Chem Lett, 2013)
